Converted amounts (≈) assume the structure as drawn.
Columns and labels:
[1] = test system: HT-29; assay: Cytotoxicity against human HT-29 cells; assay type: functional; settings: read-out: ED50 (the source's name)
Summary of the method: (§1)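 Human tumor cell cytotoxicity run by the Purdue Cancer Center's cell culture laboratory using standard protocols, with adriamycin as the positive standard. A-549, MCF-7 and HT-29 were each tested under a separately cited protocol.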

[2] = Toxicity against brine shrimp; assay type: organism-based; settings: artemia, in vivo
Summary of the method: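 Brine shrimp lethality assay run in-house following a published method. The positive standard, adriamycin, was dissolved directly in sea water and tested immediately.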

[3] = test system: MCF7; assay: Cytotoxicity against human MCF7 cells; assay type: functional; settings: read-out: ED50 (the source's name); summary of the method: as §1
[4] = test system: A549; assay: Cytotoxicity against human A549 cells; assay type: functional; settings: read-out: ED50 (the source's name); summary of the method: as §1

Compound	EC50 [1]	LC50 [2]	EC50 [3]	EC50 [4]
O=C1C[C@H]2C[C@@H](O1)[C@H](O)[C@H](c1ccccc1)O2	7.38 µg/mL (≈ 31.5 µM)	> 500 µg/mL	25.4 µg/mL (≈ 108 µM)	27.2 µg/mL (≈ 116 µM)
O=C1C[C@@H]2O[C@@H]([C@H](O)c3ccccc3)[C@@H](O)[C@@H]2O1 (relative stereo)	> 100 µg/mL	475 µg/mL (≈ 1900 µM)	49.1 µg/mL (≈ 196 µM)	85.5 µg/mL (≈ 342 µM)
COc1cccc2c1C(=O)c1c(O)c3c(c(O)c1C2=O)C[C@@](O)(C(=O)CO)C[C@@H]3O[C@H]1C[C@H](N)[C@H](O)[C@H](C)O1 [DOXORUBICIN]	0.00416 µg/mL (≈ 0.00765 µM)		0.0177 µg/mL (≈ 0.0326 µM)	0.00684 µg/mL (≈ 0.0126 µM)
O=C1C=CC[C@H]([C@H](O)[C@H](O)c2ccccc2)O1 [GONIODIOL]	2.45 µg/mL (≈ 10.5 µM)	> 500 µg/mL	8.27 µg/mL (≈ 35.3 µM)	0.122 µg/mL (≈ 0.521 µM)
